From PubChem BioAssay
V-ATPase pH: yeast V-ATPase proton transport regulation by pHLuorin. S. cerevisiae, pHLuorin cytosolic pH fluorescence. response, % at 10 µM. 350,000 tested, 0.37% active. AID 504577; in the data active = response mostly above about 7.3%, no sharp cut-off; inactive = mostly below about 5.4%; note: actives read high
NR2E3 ag-1: human photoreceptor-specific nuclear receptor agonism | Q9Y5X4 | CHO-S Gal4-NCOR/VP16-NR2E3 two-hybrid, luciferase | inhibition of corepressor binding, % at 3.98 µM | 360,000 tested, 0.35% active | AID 602229;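 active = inhibition above the mean of all tested compounds plus 3 SD, cut at about 70% in these data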;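 note: 0% = DMSO with NR2E3 transfected cells and 100% = cells lacking NR2E3 construct; higher means lower luciferase signal from less NR2E3 corepressor binding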
Target sequence (Q9Y5X4 whole entry, looked up, the tested form may be a part): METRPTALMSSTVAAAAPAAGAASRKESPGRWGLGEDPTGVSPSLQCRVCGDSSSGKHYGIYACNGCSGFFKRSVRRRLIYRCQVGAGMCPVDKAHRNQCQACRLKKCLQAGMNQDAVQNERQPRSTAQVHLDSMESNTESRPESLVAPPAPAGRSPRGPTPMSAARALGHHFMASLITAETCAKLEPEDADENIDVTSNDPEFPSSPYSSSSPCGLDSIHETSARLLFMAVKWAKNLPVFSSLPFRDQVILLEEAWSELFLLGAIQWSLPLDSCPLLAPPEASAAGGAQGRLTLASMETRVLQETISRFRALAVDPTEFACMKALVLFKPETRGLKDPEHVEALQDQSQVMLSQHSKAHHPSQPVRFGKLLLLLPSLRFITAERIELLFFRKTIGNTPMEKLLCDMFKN
GalR3 antagonist: blocks the human galanin receptor 3; O60755; HEK293 GalR3-CNG cAMP membrane potential fluorescence; galR3 body fused to GalR1 C-terminus; inhibition, % at 3 µM; 360,000 tested, 0.44% active; AID 651719;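 active = inhibition above the screen-wide average plus 3 SD, cut at about 13% in these data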;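 note: forskolin and galanin both at EC90 stimulate the cells; cAMP rise reported by CNG channel membrane potential dye signal; 0% = forskolin plus galanin with DMSO and 100% = forskolin alone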
Target sequence (O60755 1-299 limits assumed): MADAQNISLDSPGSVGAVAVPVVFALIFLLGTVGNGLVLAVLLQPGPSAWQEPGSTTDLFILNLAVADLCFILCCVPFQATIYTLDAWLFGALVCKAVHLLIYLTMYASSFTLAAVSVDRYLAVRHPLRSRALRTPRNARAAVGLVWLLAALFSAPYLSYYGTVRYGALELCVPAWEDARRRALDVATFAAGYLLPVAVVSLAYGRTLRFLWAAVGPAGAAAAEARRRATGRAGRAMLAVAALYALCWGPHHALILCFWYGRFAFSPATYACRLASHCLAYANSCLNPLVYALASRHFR
GAA850 FXN act: activators of GAA850 frataxin (FXN) promoter. 360,000 tested, 0.56% active. activation, % at 6 µM. HEK293 lucGAA850 FXN promoter luciferase reporter, 24 h; percent of 10 µM SAHA response. AID 540364;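 active = activation above the average of all compounds screened plus 3 SD, cutoff fixed separately per campaign, cut at about 7.5% in these data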;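 note: 0% = DMSO wells and 100% = 10 µM SAHA wells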
Env fusion inh: HIV envelope-mediated fusion inhibition; HeLa-JRFL Env/CEM21 cell fusion, luciferase; inhibition, % at 12.3 µM; 360,000 tested, 1.1% active;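 active = mean replicate inhibition score of at least 50 and every replicate individually at or above 50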;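 note: 0% = plate neutral controls and 100% = maraviroc near 300 nM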
NR2E3 ag-2: NR2E3 (human) agonism. Q9Y5X4. GST-NR2E3/biotin-RetCOR TR-FRET, 1536-well. inhibition of corepressor binding, % at 4.78 µM. 320,000 tested, 0.12% active. AID 2300;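 active = percent inhibition above the cutoff of mean plus 3 SD of all tested compounds, set per screening campaign, cut at about 20% in these data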;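 note: 0% = DMSO wells and 100% = biotin wells as full block of FRET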
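Material – GST-tagged NR2E3 plus biotinylated RetCOR corepressor · Quantity – NR2E3 fusion 1.35 nM · Times – 5 h incubation at 4 °C · Medium – pH 7.5 Tris-based buffer · Technique – TR-FRET, Eu(K)-anti-GST donor, streptavidin-D2 acceptor, ex 340, em 617/671 nm · Benchmarks – high control biotin, low control 0.6% DMSO · Format – 1536-well plates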
NR2E3 ag conf: NR2E3 agonism confirmed in two-hybrid assay. shares compounds with NR2E3 ag-1. CHO-S mammalian two-hybrid NR2E3-NCOR, luciferase luminescence. inhibition, % at 3.98 µM. 2,300 tested, 51% active. AID 624378;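 active = average inhibition above a cutoff equal to the mean inhibition of all tested compounds plus one SD, cut at about 70% in these data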;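 note: 0% = DMSO in NR2E3 cells and 100% = DMSO in cells lacking NR2E3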
VP16 counter: counter-screen for NR2E3 agonists: GAL4-VP16 reporter inhibitors; shares compounds with NR2E3 ag-1; CHO-S GAL4-VP16 luciferase reporter, luminescence; inhibition, % at 3.98 µM; 2,300 tested, 29% active;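 active = mean inhibition above a cutoff equal to the average over all tested compounds plus one standard deviation, cut at about 70% in these data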;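 note: luciferase from a UAS reporter driven by GAL4-VP16 transactivation; 0% = DMSO with VP16-transfected cells and 100% = DMSO with cells lacking VP16; higher means less reporter light so more repression of VP16 activity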
An asterisk follows results filed as active; i = inactive; x = not tested or not shown; [ ] = dose if it differs, or a comment. Compounds with a hit are over-represented: about 2.2% of the library has one in this group of screens.

SMILES | V-ATPase pH | NR2E3 ag-1 | GalR3 antagonist | GAA850 FXN act | Env fusion inh | NR2E3 ag-2 | NR2E3 ag conf | VP16 counter
Cc1cccc(C(=O)OCC(=O)c2c(N)n(CC(C)C)c(=O)n(C)c2=O)c1[N+](=O)[O-] | -2.5 | 50.3 | -3.3 | 0.8 | x | -0.1 | 39.6 | 44.7
COC(OC)c1ccnc(-c2ccc(OC(=O)c3ccccc3)cc2)n1 | 4.7 | -13.4 | -7.7 | 0.6 | 0.0 | 2.0 | x | x
Cc1ccc(C(=O)Nc2nc(-c3ccccn3)cs2)s1 | -1.0 | 50.8 | -2.8 | 0.7 | 38.6 | 4.5 | -8.0 | -39.5
CC(C)c1nnc(NC(=O)CCS(=O)(=O)Cc2ccccc2)s1 | -1.0 | -0.1 | -6.8 | -1.1 | 0.6 | 3.6 | x | x
CCCn1c(C)cc(C(=O)CN2C(=O)c3ccccc3S2(=O)=O)c1C | -0.1 | 57.8 | -4.6 | -12.8 | 67.3* | x | 46.3 | 19.2
COc1ccc(Cl)cc1Cn1c(C)c(C(=O)NCc2ccc(F)cc2)sc1=O | x | 48.8 | -3.9 | -3.5 | -36.5 | x | 45.3 | 1.4
CCC(C)NS(=O)(=O)c1ccc(S(=O)(=O)N2CCCC3(CCCCC3)C2)cc1 (stereo not given) | -2.9 | 85.2* | -5.8 | -3.0 | 77.4* | -4.6 | 89.5* | 73.3*
CC1(Cc2cccc(F)c2)C(=O)Nc2ccc(-c3cccnc3)cc21 (stereo not given) | x | -41.9 | -5.9 | -6.6 | 51.0 | x | x | x
Cc1sc2ncnc(N3CCN(CCOc4ccc(Cl)cc4)CC3)c2c1C | 0.4 | 98.7* | -6.8 | -5.6 | x | 0.6 | 95.2* | 85.5*
Cc1nc2ccc(NS(=O)(=O)c3ccc(Br)cc3)cc2s1 | 1.2 | 84.9* | -4.2 | -0.6 | x | 1.1 | 96.9* | 76.1*
C[C@@H]1CN([C@@H](C)CO)C(=O)c2cc(NC(=O)CCN3CCOCC3)ccc2O[C@H]1CN(C)S(=O)(=O)c1ccc(F)cc1 | x | x | x | x | 0.9[16.7 µM] | x | x | x
CC1Cc2ccccc2N1C(=O)CN1CCC(n2nnc3cc(C(F)(F)F)ccc32)CC1 (stereo not given) | 0.2 | 52.5 | -6.2 | -0.5 | x | 1.5 | 36.6 | 16.0
Cc1cc(CNC(=O)c2cc(-c3ccccc3)nc3ccccc23)nn1C | 5.3 | -5.9 | 6.4 | -0.4 | -6.1 | -0.4 | x | x
CCc1ccc(-c2nc(CSCC(=O)N3CCN(c4ncccn4)CC3)c(C)o2)cc1 | 3.0 | 65.6 | 0.5 | -5.0 | 27.6 | 0.6 | 71.0* | 63.1
Cc1c(/C(O)=C2/C(=O)C(=O)N(CCN3CCOCC3)C2c2ccccn2)cnn1-c1ccccc1 (stereo not given) | 2.3 | 84.1* | -2.0 | -15.3 | -2.3 | -0.5 | 33.1 | 56.9
O=C(Nc1ccc(OC(F)(F)F)cc1)Nc1cccc([N+](=O)[O-])c1 | 3.3 | 93.7* | -5.7 | -12.5 | -71.7 | -3.5 | 99.3* | 87.9*
COc1ccc(CCC(=O)OCC(=O)Nc2sccc2C(N)=O)cc1 | 5.4 | -11.0 | -4.5 | 1.3 | x | 4.4 | x | x
Cc1ccccc1S(=O)(=O)N[C@@H]1CC[C@@H](CCn2cc(-c3ccc(F)cc3)nn2)O[C@@H]1CO | x | x | x | x | 16.0[16.7 µM] | x | x | x
CN1c2ccccc2C(O)=C(C(=S)Nc2ccc(F)c(Cl)c2)S1(=O)=O | -3.5 | 49.4 | -2.8 | 0.8 | -18.6 | -3.3 | 88.3* | 58.5
Cn1c(=O)c(C#N)c(-c2ccc(F)cc2)c2cc(C(=O)c3cc(Cl)cc(Cl)c3O)cnc21 | 0.2 | 93.8* | 0.7 | -2.8 | 14.4 | -1.4 | 100.3* | 94.2*
CC(C)CC#Cc1cnc2c(c1)C(=O)N([C@H](C)CO)C[C@@H](C)[C@H](CN(C)S(=O)(=O)c1cccs1)O2 | x | x | x | x | 26.0[16.7 µM] | x | x | x
c1ccc(C[n+]2cccc3c4ccccc4ccc32)cc1 | 13.5 | -15.9 | -3.4 | -2.8 | x | 0.1 | x | x
Cc1ccc(S(=O)(=O)N[C@H]2CC[C@@H](CC(=O)NCc3ccc(Cl)c(Cl)c3)O[C@@H]2CO)cc1 | x | x | x | x | 22.7[16.7 µM] | x | x | x
COc1ccc(OC)c2c1C(=O)C(Cl)=C(Cl)C2=O | 5.3 | 102.3* | -6.4 | -10.3 | 93.6* | -15.7 | 99.3* | 68.2
C[C@H](CO)N1C[C@H](C)[C@H](CN(C)Cc2ccc(F)cc2)Oc2cc(C#CCN(C)C)ccc2S1(=O)=O | x | x | x | x | 2.0[16.7 µM] | x | x | x
SMILES | V-ATPase pH | NR2E3 ag-1 | GalR3 antagonist | GAA850 FXN act | Env fusion inh | NR2E3 ag-2 | NR2E3 ag conf | VP16 counter
COc1ccc(-c2nn(CC(=O)NCCc3ccccc3)c(=S)n2C)cc1 | -3.4 | -13.1 | 2.0 | -0.4 | x | -0.6 | x | x
COc1cc(NS(=O)(=O)c2ccc(-n3cccn3)cc2)cc(OC)c1 | -4.6 | 51.2 | x | -0.8 | x | x | 54.9 | 47.5
Cc1ccc(C(=O)C2=C(O)C(=O)N(Cc3cccnc3)C2c2ccc(N(C)C)cc2)o1 (stereo not given) | 2.3 | -33.9 | -5.4 | 0.1 | 2.5 | 10.0 | x | x
CC(=C\c1ccccc1)/C=C1/SC(=O)N(CCCC(=O)Nc2ccc(C(=O)O)cc2)C1=O | 2.2 | 72.8* | 1.6 | -10.1 | -29.7 | 2.2 | 9.7 | 76.1*
C[C@@H]1CN([C@H](C)CO)S(=O)(=O)c2ccc(C#CCN(C)C)cc2O[C@@H]1CN(C)Cc1ccc2c(c1)OCO2 | x | x | x | x | -15.7[16.7 µM] | x | x | x
CC1(C)CC(=O)C2=C(C1)NC(SCC(=O)Nc1ccccc1)=C(C#N)C21CCCCC1 | 3.4 | -12.3 | -5.9 | -0.8 | x | 0.0 | x | x
O=C(Nc1ccccc1C(=O)Nc1nnc(C(F)(F)F)s1)c1ccccc1Cl | 4.1 | 99.9* | -8.6 | -5.2 | 17.7 | 2.0 | 100.6* | 92.6*
CC(=O)N(C)C[C@@H]1Oc2ncc(-c3ccc(C)cc3)cc2C(=O)N([C@@H](C)CO)C[C@@H]1C | x | x | x | x | -4.0[16.7 µM] | x | x | x
Cc1nn(C)c(C)c1/C=C/C(=O)c1ccc(Cl)cc1Cl | 0.1 | 75.7* | -2.9 | 2.0 | 56.1* | 2.9 | 99.6* | 85.0*
CCCNC(=O)C[C@@H]1CC[C@H]2[C@@H](COc3ccc(NC(=O)Nc4cccc(C)c4)cc3C(=O)N2C)O1 | x | x | x | x | 28.1[16.7 µM] | x | x | x
CCC(C)(C)c1ccc(Oc2ccc(N)cc2)cc1 | -1.7 | 60.9 | 2.6 | -16.0 | 60.5* | x | 60.4 | 70.4
CN(C)S(=O)(=O)c1cccc(NC(=O)COC(=O)c2ccc3ccccc3n2)c1 | -4.0 | -4.9 | 0.1 | 1.1 | 19.0 | x | x | x
COc1ccc(NC(=O)Nc2ccc3c(c2)C(=O)N([C@@H](C)CO)C[C@H](C)[C@H](CN(C)C(=O)CCCN(C)C)OCCCC[C@H](C)O3)cc1 | x | x | x | x | 46.7[16.7 µM] | x | x | x
CCCOc1ccc(OCC(=O)c2[nH]c(C)c(C(C)=O)c2C)cc1 | 1.4 | 79.0* | x | -2.3 | x | 3.0 | 93.9* | 77.8*
